Data from ChEMBL document CHEMBL1137139, “Synthesis of potent taxoids for tumor-specific delivery using monoclonal antibodies” (Bioorg Med Chem Lett, 2004).

Experiments:
Format in all cases: functional, cell-based
A-431 = experiment: Cytotoxic effect on A431 cell proliferation after 72 hr; conditions: Homo sapiens, A-431, 72 h
How it was run: (§1)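 Human cancer cell lines were exposed to the compound continuously for 72 h, and growth inhibition was measured. IC50 was taken as the concentration that inhibits 50% of cell-line growth.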

A549 [1] = experiment: Compound was tested for its cytotoxicity by inhibiting the growth of A-549 cell line after 72 h; conditions: Homo sapiens, A549, 72 h
A549 [2] = experiment: Concentration of compound that Compound was tested for its cytotoxicity by inhibiting the growth of A-549 cell line after 72 h; conditions: Homo sapiens, A549, 72 h; how it was run: as §1
MCF7 = experiment: Compound was tested for its cytotoxicity by inhibiting the growth of MCF-7 cell line after 72 h; conditions: Homo sapiens, MCF7, 72 h
A549 [3] = experiment: Concentration of compound that inhibits 50% of growth of Compound was tested for its cytotoxicity by inhibiting the growth of; conditions: Homo sapiens

For `CSSCCC(=O)O[C@@H](C(=O)O[C@H]1C[C@@]2(O)[C@@H](OC(=O)c3ccccc3)[C@@H]3[C@]4(OC(C)=O)CO[C@@H]4C[C@H](O)[C@@]3(C)C(=O)[C@H](OC(C)=O)C(=C1C)C2(C)C)[C@H](C=C(C)C)NC(=O)OC(C)(C)C`, the IC50 (A-431) was > 3 nM and the IC50 (A549 [1]) was 0.9 nM.

For `CSSCCC(=O)O[C@H]1C(=O)[C@@]2(C)[C@H]([C@H](OC(=O)c3cccc(Cl)c3)[C@]3(O)C[C@H](OC(=O)[C@H](O)[C@H](C=C(C)C)NC(=O)OC(C)(C)C)C(C)=C1C3(C)C)[C@]1(OC(C)=O)CO[C@@H]1C[C@@H]2O`, the IC50 (A549 [2]) was 0.29 nM and the IC50 (MCF7) was 0.08 nM.

With `CC(=O)O[C@H]1C(=O)[C@@]2(C)[C@H]([C@H](OC(=O)c3cccc(N(C)C)c3)[C@]3(O)C[C@H](OC(=O)[C@H](O)[C@H](C=C(C)C)NC(=O)OC(C)(C)C)C(C)=C1C3(C)C)[C@]1(OC(C)=O)CO[C@@H]1C[C@@H]2O` the IC50 (A549 [1]) was 1 nM and the IC50 (MCF7) was 1 nM.

`CSSCCC(=O)O[C@H]1C(=O)[C@@]2(C)[C@H]([C@H](OC(=O)c3cccc(N(C)C)c3)[C@]3(O)C[C@H](OC(=O)[C@H](O)[C@H](C=C(C)C)NC(=O)OC(C)(C)C)C(C)=C1C3(C)C)[C@]1(OC(C)=O)CO[C@@H]1C[C@@H]2O` was tested, and the IC50 (A549 [1]) was > 3 nM and the IC50 (MCF7) was 3 nM.

Work on `CC(=O)O[C@H]1C(=O)[C@@]2(C)[C@H]([C@H](OC(=O)c3cc(F)cc(F)c3)[C@]3(O)C[C@H](OC(=O)[C@H](O)[C@H](C=C(C)C)NC(=O)OC(C)(C)C)C(C)=C1C3(C)C)[C@]1(OC(C)=O)CO[C@@H]1C[C@@H]2O` yielded an IC50 (A549 [3]) of 0.1 nM and an IC50 (MCF7) of 0.04 nM.

In the case of `COc1cccc(C(=O)O[C@H]2[C@@H]3[C@]4(OC(C)=O)CO[C@@H]4C[C@H](O)[C@@]3(C)C(=O)[C@H](OC(=O)CCSSC)C3=C(C)[C@@H](OC(=O)[C@H](O)[C@H](C=C(C)C)NC(=O)OC(C)(C)C)C[C@]2(O)C3(C)C)c1`, the IC50 (A549 [1]) is reported as 0.1 nM and the IC50 (MCF7) is reported as 0.038 nM.

`CC(=O)O[C@H]1C(=O)[C@@]2(C)[C@H]([C@H](OC(=O)c3cccc(Cl)c3)[C@]3(O)C[C@H](OC(=O)[C@H](O)[C@H](C=C(C)C)NC(=O)OC(C)(C)C)C(C)=C1C3(C)C)[C@]1(OC(C)=O)CO[C@@H]1C[C@@H]2O` showed an IC50 (A549 [1]) of 0.03 nM and an IC50 (MCF7) of 0.02 nM.

For `COc1cccc(C(=O)O[C@H]2[C@@H]3[C@]4(OC(C)=O)CO[C@@H]4C[C@H](O)[C@@]3(C)C(=O)[C@H](OC(C)=O)C3=C(C)[C@@H](OC(=O)[C@H](O)[C@H](C=C(C)C)NC(=O)OC(C)(C)C)C[C@]2(O)C3(C)C)c1`, the IC50 (A549 [1]) was 0.04 nM and the IC50 (MCF7) was 0.02 nM.

In the case of `CSSCCC(=O)N[C@@H](CC(C)C)[C@@H](O)C(=O)O[C@H]1C[C@@]2(O)[C@@H](OC(=O)c3ccccc3)[C@@H]3[C@]4(OC(C)=O)CO[C@@H]4C[C@H](O)[C@@]3(C)C(=O)[C@H](OC(=O)N3CCOCC3)C(=C1C)C2(C)C`, the IC50 (A-431) is reported as 2.8 nM and the IC50 (A549 [1]) is reported as > 3 nM.

`CCC(=O)O[C@H]1C(=O)[C@@]2(C)[C@H]([C@H](OC(=O)c3ccccc3)[C@]3(O)C[C@H](OC(=O)[C@H](O)[C@H](CC(C)C)NC(=O)CCSSC)C(C)=C1C3(C)C)[C@]1(OC(C)=O)CO[C@@H]1C[C@@H]2O` was tested, and the IC50 (A-431) was > 3 nM and the IC50 (A549 [1]) was > 3 nM.

For `CSSCCC(=O)O[C@H]1C(=O)[C@@]2(C)[C@H]([C@H](OC(=O)c3cc(F)cc(F)c3)[C@]3(O)C[C@H](OC(=O)[C@H](O)[C@H](C=C(C)C)NC(=O)OC(C)(C)C)C(C)=C1C3(C)C)[C@]1(OC(C)=O)CO[C@@H]1C[C@@H]2O`, the IC50 (A549 [1]) was 0.36 nM and the IC50 (MCF7) was 0.15 nM.

`COc1ccc(OC)c(C(=O)O[C@H]2[C@@H]3[C@]4(OC(C)=O)CO[C@@H]4C[C@H](O)[C@@]3(C)C(=O)[C@H](OC(C)=O)C3=C(C)[C@@H](OC(=O)[C@H](O)[C@H](C=C(C)C)NC(=O)OC(C)(C)C)C[C@]2(O)C3(C)C)c1` gave an IC50 (A549 [1]) of 0.03 nM and an IC50 (MCF7) of 0.03 nM.

`COc1ccc(OC)c(C(=O)O[C@H]2[C@@H]3[C@]4(OC(C)=O)CO[C@@H]4C[C@H](O)[C@@]3(C)C(=O)[C@H](OC(=O)CCSSC)C3=C(C)[C@@H](OC(=O)[C@H](O)[C@H](C=C(C)C)NC(=O)OC(C)(C)C)C[C@]2(O)C3(C)C)c1` gave an IC50 (A549 [1]) of 0.08 nM and an IC50 (MCF7) of 0.04 nM.

`CSSCCC(=O)O[C@H]1C[C@H]2OC[C@@]2(OC(C)=O)[C@H]2[C@H](OC(=O)c3ccccc3)[C@]3(O)C[C@H](OC(=O)[C@H](O)[C@H](C=C(C)C)NC(=O)OC(C)(C)C)C(C)=C([C@@H](O)C(=O)[C@]12C)C3(C)C` gave an IC50 (A-431) of 0.3 nM and an IC50 (A549 [1]) of 0.2 nM.

`CSSc1cccc(C(=O)O[C@H]2[C@@H]3[C@]4(OC(C)=O)CO[C@@H]4C[C@H](O)[C@@]3(C)C(=O)[C@H](OC(C)=O)C3=C(C)[C@@H](OC(=O)[C@H](O)[C@H](C=C(C)C)NC(=O)OC(C)(C)C)C[C@]2(O)C3(C)C)c1` was tested, and the IC50 (A-431) was > 3 nM and the IC50 (A549 [1]) was > 3 nM.
